Measured values reported in ChEMBL document CHEMBL1149415, “Discovery and structure-activity relationship of antagonists of B-cell lymphoma 2 family proteins with chemopotentiation activity in vitro and in vivo” (J Med Chem, 2006).
pEC50, pIC50, pKd, pKi: −log10 of the molar value. Calls of active or inactive are those of the source. The calls are words filed in the database; no cut-off is given here.

Assays:
[1] = target: Apoptosis regulator Bcl-2 (Homo sapiens, UniProt P10415); experiment: Binding affinity to Bcl2 by fluorescence polarization assay
[2] = target: T1, Bcl-2-like protein 1 (Homo sapiens, UniProt Q07817); experiment: Binding affinity to Bcl-XL by fluorescence polarization assay
Target sequence in this assay (Q07817 whole entry): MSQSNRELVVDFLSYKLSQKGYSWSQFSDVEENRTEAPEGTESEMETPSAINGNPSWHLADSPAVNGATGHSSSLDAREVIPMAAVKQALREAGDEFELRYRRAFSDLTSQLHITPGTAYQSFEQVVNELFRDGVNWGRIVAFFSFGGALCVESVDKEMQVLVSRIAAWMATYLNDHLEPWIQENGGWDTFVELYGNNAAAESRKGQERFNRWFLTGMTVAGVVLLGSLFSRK

[3] = target: T1, Bcl-2-like protein 1; experiment: Binding affinity to Bcl-XL in 1% human serum by fluorescence polarization assay
Target sequence in this assay (Q07817 whole entry): as above

[4] = target: T1, Bcl-2-like protein 1; experiment: Activity towards mouse FL5.12 cell line transfected with Bcl-XL in presence of 3% fetal bovine serum; assay type: functional
In short: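 Bcl-XL-transfected murine FL5.12 (IL-3 dependent) grown in RPMI with 10% FBS and WEHI-3B conditioned medium as the IL-3 source. Switched to IL-3-depleted, FBS-free medium for 2 days. Then placed in gelatin assay medium (3.4 mg/mL bovine gelatin) or 3% FBS assay medium. Serial compound dilutions added for 24 h. Viability read by MTS or CellTiter-Glo; duplicate values per determination; EC50.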
Target sequence in this assay (Q07817 whole entry): as above

[5] = target: T1, Bcl-2-like protein 1; experiment: Binding affinity to Bcl-XL in 10% human serum by fluorescence polarization assay
In short: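 Competitive fluorescence polarization: serial compound dilutions compete with 30 nM f-Bad peptide (FITC-labelled) for 60 nM Bcl-XL. Human serum at 10% added to the assay buffer. Duplicate values per determination; Ki calculated.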
Target sequence in this assay (Q07817 whole entry): as above

[6] = target: Albumin (Homo sapiens, UniProt P02768); experiment: Binding affinity for human serum albumin domain III
[7] = target: T1, Bcl-2-like protein 1; experiment: Inhibitory activity against Bcl-XL in presence of HSA3 from 1% human serum
Target sequence in this assay (Q07817 whole entry, looked up): as the sequence (Q07817 whole entry) above

[8] = target: T1, Bcl-2-like protein 1; experiment: Inhibitory activity against Bcl-XL in presence of HSA from 1% human serum
In short: (§1)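 Competitive fluorescence polarization assay: serial compound dilutions compete with 30 nM f-Bad peptide (FITC-labelled) for binding to 60 nM Bcl-XL. Human serum (1%) or individual serum proteins are added to the assay buffer. Protein levels: HSA 0.42 mg/mL, HSA-III 0.146 mg/mL, α1-acid glycoprotein 0.0095 mg/mL. IC50 is calculated from duplicate values per determination.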
Target sequence in this assay (Q07817 whole entry): as above

[9] = target: T1, Bcl-2-like protein 1; experiment: Inhibitory activity against Bcl-XL in presence of alpha-1 acid glycoprotein from 1% human serum; in short: as §1
Target sequence in this assay (Q07817 whole entry): as above

[10] = target: T1, Bcl-2-like protein 1; settings: 10 uM
[11] = target: T1, Bcl-2-like protein 1; experiment: Inhibitory activity against Bcl-XL in presence of 1% human serum; in short: as §1
[12] = tested on: A549; experiment: Effect of viability of human A549 lung carcinoma cells at 20uM after 48h by MTS assay in presence of paclitaxel; assay type: functional, cell-based
In short: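 A549 seeded in DMEM with 5% FBS the day before. Pretreated 48 h with paclitaxel serial 3-fold dilutions from 20 nM, then coincubated 48 h with paclitaxel plus compound in DMEM with 0.34% gelatin (serum-free). Viability by MTS, normalized to untreated cells.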

[13] = tested on: A549; experiment: Antiproliferative activity against human A549 lung carcinoma cell xenograft tumor model in scid mice in presence of paclitaxel at MTD; assay type: functional
In short: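 A549 cells (5 × 10⁶ in 50% Matrigel) inoculated subcutaneously into flank; groups of equal tumor size (N = 10) assigned at ~250 mm³ (day 15). Dosing ip: agent 75 mg/kg/day days 16-36 in 5% Tween 80/20% PEG/75% 0.1 M NaPO₄ pH ~4.0; paclitaxel 30 mg/kg/day days 16, 20, 24. Calipers twice weekly, V = L × W²; %ILS as median time to 1 cm³.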

[14] = target: T2, Bcl-2-like protein 2 (Homo sapiens, UniProt Q92843); experiment: Binding affinity to Bclw
T2 sequence (Q92843 whole entry): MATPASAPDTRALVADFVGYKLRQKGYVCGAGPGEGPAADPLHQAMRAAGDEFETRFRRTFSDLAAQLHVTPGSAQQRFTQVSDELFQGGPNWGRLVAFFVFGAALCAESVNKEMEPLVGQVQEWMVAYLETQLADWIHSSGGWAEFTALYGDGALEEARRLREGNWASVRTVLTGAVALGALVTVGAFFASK

[15] = target: Induced myeloid leukemia cell differentiation protein Mcl-1 (Homo sapiens, UniProt Q07820); experiment: Binding affinity to Mcl1
[16] = tested on: A549; experiment: Effect on viability of human A549 lung carcinoma cells at 20 uM after 48h by MTS assay in presence of 10% fetal bovine serum; assay type: functional, cell-based
In short: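 A549 seeded in DMEM with 5% FBS the day before. Medium removed and UV-C applied (start 32 mJ/cm², halved each step), then compound added in DMEM with 10% FBS. Viability by MTS at 48 h post-exposure, expressed as percent of untreated samples.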

Chain of Apoptosis regulator Bcl-2 (P10415 whole entry): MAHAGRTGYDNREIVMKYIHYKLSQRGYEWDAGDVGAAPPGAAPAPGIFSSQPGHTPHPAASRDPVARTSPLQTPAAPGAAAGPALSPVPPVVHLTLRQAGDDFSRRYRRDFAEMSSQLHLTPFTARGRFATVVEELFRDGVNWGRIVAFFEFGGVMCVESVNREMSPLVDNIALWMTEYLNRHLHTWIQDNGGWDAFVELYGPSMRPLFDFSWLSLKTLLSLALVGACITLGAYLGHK
Chain of Albumin (P02768 whole entry, the tested form may be a part): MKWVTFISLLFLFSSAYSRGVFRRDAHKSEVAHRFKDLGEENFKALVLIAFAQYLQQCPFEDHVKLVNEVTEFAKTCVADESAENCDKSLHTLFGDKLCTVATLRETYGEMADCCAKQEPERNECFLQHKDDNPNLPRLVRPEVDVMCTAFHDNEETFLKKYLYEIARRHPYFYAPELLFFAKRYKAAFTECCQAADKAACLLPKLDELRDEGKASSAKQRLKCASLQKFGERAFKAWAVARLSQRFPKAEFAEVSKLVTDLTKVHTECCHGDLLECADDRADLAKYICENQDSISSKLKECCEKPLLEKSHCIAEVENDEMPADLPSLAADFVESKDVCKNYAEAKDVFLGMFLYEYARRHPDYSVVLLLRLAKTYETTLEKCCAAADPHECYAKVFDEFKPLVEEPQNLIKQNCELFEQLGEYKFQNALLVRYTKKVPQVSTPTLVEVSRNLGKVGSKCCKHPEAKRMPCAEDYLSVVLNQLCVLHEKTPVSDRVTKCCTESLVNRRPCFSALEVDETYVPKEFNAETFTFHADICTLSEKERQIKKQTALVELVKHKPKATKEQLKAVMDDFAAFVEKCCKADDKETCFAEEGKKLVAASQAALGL
Chain of Induced myeloid leukemia cell differentiation protein Mcl-1 (Q07820 whole entry): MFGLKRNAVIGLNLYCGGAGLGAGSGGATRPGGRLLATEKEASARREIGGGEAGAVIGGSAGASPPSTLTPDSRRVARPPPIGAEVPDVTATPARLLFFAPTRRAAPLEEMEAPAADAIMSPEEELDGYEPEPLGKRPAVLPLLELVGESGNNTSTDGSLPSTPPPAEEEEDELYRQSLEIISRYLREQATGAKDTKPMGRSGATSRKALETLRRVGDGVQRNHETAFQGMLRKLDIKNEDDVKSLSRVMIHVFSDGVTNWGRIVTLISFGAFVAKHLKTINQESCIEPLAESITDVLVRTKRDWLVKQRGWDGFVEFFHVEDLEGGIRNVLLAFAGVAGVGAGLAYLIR

Row | pKi [1] | pKi [2] | pKi [3] | pEC50 [4] | Structure (SMILES) | other results
1 | 7.23 | > 9.30 | 6.67 | 5.22 | COc1cc(CCCN2CCOCC2)ccc1-c1ccc(C(=O)NS(=O)(=O)c2ccc(N[C@H](CCCCN(C)C)CSc3ccccc3)c([N+](=O)[O-])c2)cc1 | –
2 | 5.70 | 6.33 | < 5.00 | – | COc1cc(C(=O)N(C)C)ccc1-c1ccc(C(=O)NS(=O)(=O)c2ccc(NCCSc3ccccc3)c([N+](=O)[O-])c2)cc1 | –
3 | 6.14 | 7.12 | 5.22 | 5.03 | CC1(C)CCN(c2ccc(C(=O)NS(=O)(=O)c3ccc(N[C@@H](CCN4CCOCC4)CSc4ccccc4)c([N+](=O)[O-])c3)cc2)CC1 | –
4 | 6.40 | 7.98 | 6.24 | – | COc1cc(CCCN2CCOCC2)ccc1-c1ccc(C(=O)NS(=O)(=O)c2ccc(NCCSc3ccccc3)c([N+](=O)[O-])c2)cc1 | pKi [5]: 5.37
5 | 7.12 | 8.51 | 5.75 | 4.82 | CN(C)C(=O)C[C@H](CSc1ccccc1)Nc1ccc(S(=O)(=O)NC(=O)c2ccc(N3CCC(C)(C)CC3)cc2)cc1[N+](=O)[O-] | –
6 | 6.92 | 8.77 | 6.00 | 5.12 | COc1cc(CCCN2CCOCC2)ccc1-c1ccc(C(=O)NS(=O)(=O)c2ccc(N[C@@H](CSc3ccccc3)CC(=O)N(C)C)c([N+](=O)[O-])c2)cc1 | –
7 | 6.14 | 7.67 | 5.53 | – | COc1cc(CCCO)ccc1-c1ccc(C(=O)NS(=O)(=O)c2ccc(NCCSc3ccccc3)c([N+](=O)[O-])c2)cc1 | –
8 | 6.78 | > 9.30 | < 5.00 | 5.68 | COc1cc(CCCN2CCOCC2)ccc1-c1ccc(C(=O)NS(=O)(=O)c2ccc(N[C@H](CCN3CCOCC3)CSc3ccccc3)c([N+](=O)[O-])c2)cc1 | –
9 | 6.94 | > 9.30 | 6.83 | 5.68 | COc1cc(CCCN2CCOCC2)ccc1-c1ccc(C(=O)NS(=O)(=O)c2ccc(N[C@H](CCN(C)C)CSc3ccccc3)c([N+](=O)[O-])c2)cc1 | pKd [6]: 4.03
10 | 7.04 | 8.59 | 6.14 | 4.85 | CN(C)CCC[C@H](CSc1ccccc1)Nc1ccc(S(=O)(=O)NC(=O)c2ccc(N3CCC(C)(C)CC3)cc2)cc1[N+](=O)[O-] | –
11 | 7.15 | 9.10 | 7.53 | 5.05 | COc1cc(CCCN2CCOCC2)ccc1-c1ccc(C(=O)NS(=O)(=O)c2ccc(N[C@H](CCCCN)CSc3ccccc3)c([N+](=O)[O-])c2)cc1 | –
12 | 6.44 | 7.24 | 6.10 | – | COc1cc(CCC(=O)N2CCOCC2)ccc1-c1ccc(C(=O)NS(=O)(=O)c2ccc(NCCSc3ccccc3)c([N+](=O)[O-])c2)cc1 | –
13 | 5.91 | 6.97 | 6.14 | – | COc1cc(CCCN(C)C)ccc1-c1ccc(C(=O)NS(=O)(=O)c2ccc(NCCSc3ccccc3)c([N+](=O)[O-])c2)cc1 | pKi [5]: 5.25
14 | 7.14 | 8.92 | 6.76 | 5.41 | CN(C)CCCC[C@H](CSc1ccccc1)Nc1ccc(S(=O)(=O)NC(=O)c2ccc(N3CCC(C)(C)CC3)cc2)cc1[N+](=O)[O-] | –
15 | 5.54 | 6.40 | 5.47 | – | CC(C)(C)OC(=O)N1CCN(c2ccc(C(=O)NS(=O)(=O)c3ccc(NCCSc4ccccc4)c([N+](=O)[O-])c3)cc2)CC1 | –
16 | 5.67 | 6.60 | 5.94 | 4.23 | COc1cc(CCCN2CCOCC2)ccc1-c1ccc(C(=O)NS(=O)(=O)c2ccc(N[C@@H](CCN(C)C)CSc3ccccc3)c([N+](=O)[O-])c2)cc1 | –
17 | 5.49 | 6.18 | 6.00 | – | COc1cc(CCN(C)C)ccc1-c1ccc(C(=O)NS(=O)(=O)c2ccc(NCCSc3ccccc3)c([N+](=O)[O-])c2)cc1 | –
18 | 5.90 | 6.60 | 5.41 | 4.79 | CN(C)CC[C@@H](CSc1ccccc1)Nc1ccc(S(=O)(=O)NC(=O)c2ccc(N3CCC(C)(C)CC3)cc2)cc1[N+](=O)[O-] | –
19 | 5.45 | 6.53 | 6.06 | – | CN(C)C(=O)N1CCN(c2ccc(C(=O)NS(=O)(=O)c3ccc(NCCSc4ccccc4)c([N+](=O)[O-])c3)cc2)CC1 | –
20 | – | 5.60 | < 5.00 | – | O=C(NS(=O)(=O)c1ccc(NCCSc2ccccc2)c([N+](=O)[O-])c1)c1ccc(N2CCNCC2)cc1 | –
21 | 6.40 | 7.41 | 6.00 | – | COc1cc(CCC(=O)N(C)C)ccc1-c1ccc(C(=O)NS(=O)(=O)c2ccc(NCCSc3ccccc3)c([N+](=O)[O-])c2)cc1 | –
22 | 6.50 | 9.05 | 7.15 | 5.07 | COc1cc(CCCN2CCOCC2)ccc1-c1ccc(C(=O)NS(=O)(=O)c2ccc(N[C@H](CCCN(C)C)CSc3ccccc3)c([N+](=O)[O-])c2)cc1 | –
23 | 6.36 | 7.44 | 5.60 | – | O=C(NS(=O)(=O)c1ccc(NCCSc2ccccc2)c([N+](=O)[O-])c1)c1ccc(-c2ccc(F)cc2)cc1 | pIC50 [7]: 5.20; pIC50 [8]: < 5.00; pIC50 [9]: 6.91; inhibition [10]: 1%; pIC50 [11]: < 5.00
24 | < 5.00 | 6.05 | 5.53 | – | CC(=O)N1CCN(c2ccc(C(=O)NS(=O)(=O)c3ccc(NCCSc4ccccc4)c([N+](=O)[O-])c3)cc2)CC1 | –
25 | 6.72 | 7.72 | 6.19 | – | CC1(C)CCN(c2ccc(C(=O)NS(=O)(=O)c3ccc(NCCSc4ccccc4)c([N+](=O)[O-])c3)cc2)CC1 | –
26 | < 5.00 | 6.60 | < 5.00 | – | COc1cc(CC(=O)N(C)C)ccc1-c1ccc(C(=O)NS(=O)(=O)c2ccc(NCCSc3ccccc3)c([N+](=O)[O-])c2)cc1 | –
27 | 5.34 | 6.37 | 6.00 | – | COc1cc(CN(C)C)ccc1-c1ccc(C(=O)NS(=O)(=O)c2ccc(NCCSc3ccccc3)c([N+](=O)[O-])c2)cc1 | –
28 | 6.64 | 9.00 | 6.59 | 4.68 | CC1(C)CCN(c2ccc(C(=O)NS(=O)(=O)c3ccc(N[C@H](CCCCN)CSc4ccccc4)c([N+](=O)[O-])c3)cc2)CC1 | –
29 | < 5.00 | 5.97 | < 5.00 | – | O=C(NS(=O)(=O)c1ccc(NCCSc2ccccc2)c([N+](=O)[O-])c1)c1ccc(N2CCOCC2)cc1 | –
30 | 7.26 | 8.96 | < 5.00 | 5.15 | CC1(C)CCN(c2ccc(C(=O)NS(=O)(=O)c3ccc(N[C@H](CCN4CCOCC4)CSc4ccccc4)c([N+](=O)[O-])c3)cc2)CC1 | –

Row | Structure (SMILES) | pKi [1] | pKi [2] | pKi [3] | pEC50 [4] | other results
31 | CN(C)CC[C@H](CSc1ccccc1)Nc1ccc(S(=O)(=O)NC(=O)c2ccc(N3CCC(C)(C)CC3)cc2)cc1[N+](=O)[O-] | 7.17 | 9.10 | 6.44 | 5.29 | Activity [12]: Active; Activity [13]: 75%; pKd [6]: 4.87; pKd [14]: 6.34; pKd [15]: < 5.00; Activity [16]: Active
